From publication PMC6598221 (Saudi Pharmaceutical Journal : SPJ, 2019) come the findings set out here.

In the assay the target is trypsin from porcine pancreas (Sus scrofa, UniProt P00761). Nature of the assay: trypsin inhibition assay. Type of assay: biochemical. The procedure, abridged: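 Porcine pancreatic trypsin. Test compound stock diluted twofold in 50 mM Tris buffer (20 mM CaCl2, pH 8.2). Trypsin and BAPNA added at final 40 and 160 µg/mL, incubated at 37 °C for 12 min, stopped with 30% acetic acid, A410 read. IC50 derived from % inhibition. Caffeic and tannic acids were reference inhibitors. Means ± standard errors; one-way ANOVA with Tukey's test, p < 0.05.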
trypsin from porcine pancreas, sequence (P00761 9-231): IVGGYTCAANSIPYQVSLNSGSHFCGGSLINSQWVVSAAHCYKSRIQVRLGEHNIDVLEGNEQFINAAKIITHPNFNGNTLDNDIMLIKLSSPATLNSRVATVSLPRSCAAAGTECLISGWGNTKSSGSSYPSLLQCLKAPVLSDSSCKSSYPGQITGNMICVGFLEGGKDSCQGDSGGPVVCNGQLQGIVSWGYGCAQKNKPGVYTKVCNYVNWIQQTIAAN

Turning to tannic acid, the IC50 trypsin inhibition came to 75.66 µg/mL.

By IC50 is commonly meant the concentration needed to halve the response being measured. The compound `O=C(O)/C=C/c1ccc(O)c(O)c1` [caffeic acid] gave a concentration for half-maximal inhibition (IC50) of 40.6 mM.
